Common to all, as to type: functional, cell-based
The test system of one assay is HCT-116. The assay can be described thus: Cytotoxicity against human HCT116 cells assessed as growth inhibition after 72 hrs by MTT assay. The note with it: HCT-116, 72 h. The essentials:
(§1)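 MTT proliferation assay; cells exposed 72 h, first screened at 100 μM with ≥50% inhibition versus vehicle-treated cells counted active; active compounds then tested at various concentrations to derive IC50 (concentration giving 50% proliferation inhibition). Sunitinib positive control. Means ± SD of three separate experiments.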

For a further assay, the system named is MCF7. The assay can be described thus: Cytotoxicity against human MCF7 cells assessed as growth inhibition after 72 hrs by MTT assay. The note with it: MCF7, 72 h. The essentials:
as §1
Background: Tetrazolium assays rely on reduction of a dye to a coloured formazan, in cell work by metabolically active cells.

The test system of another assay is A549. The assay can be described thus: Cytotoxicity against human A549 cells assessed as growth inhibition after 72 hrs by MTT assay. As to conditions: A549, 72 h. The essentials:
as §1

As usually defined, the IC50 is the concentration that gives 50% inhibition.

Each structure is given as a SMILES string.

Turning to `O=C1Nc2cc(Cl)ccc2/C1=N/NC(=S)N1CCN(c2ccccc2)CC1`, the IC50 in the assay on HCT-116 turned out to be 17.9 µM; in the assay with MCF7, 23 µM; in the assay with A549, 27.7 µM.

As to `COc1ccc(N2CCN(C(=S)N/N=C3\C(=O)Nc4ccc(Cl)cc43)CC2)cc1`, the IC50 in the assay with HCT-116 amounted to 7.74 µM; in the assay on MCF7, 13.8 µM; in the assay on A549, 7.68 µM.

On to `O=C1Nc2ccc(Br)cc2/C1=N/NC(=S)N1CCN(c2ccccc2)CC1`, for which the 50% inhibitory concentration (IC50) in the assay with HCT-116 amounted to 10.4 µM; in the assay with MCF7 it was 20.5 µM; with A549 it was 12.2 µM.

Take `O=C1Nc2ccc(Cl)cc2/C1=N/NC(=S)N1CCN(c2ccc(Cl)cc2)CC1`: the IC50 came to 5.39 µM in the assay with HCT-116, 13.1 µM with MCF7 and 8.18 µM in the assay with A549.

Take `O=C1Nc2ccc(Cl)cc2/C1=N/NC(=S)N1CCN(c2ccccc2[N+](=O)[O-])CC1`: the IC50 in the assay with HCT-116 came to 4.57 µM; in the assay on MCF7 it was 7.49 µM; with A549 it was 5.58 µM.

With `O=C1Nc2ccccc2/C1=N/NC(=S)Nc1ccccc1`, the IC50 with HCT-116, in the assay with MCF7 and in the assay with A549 was more than 100 µM throughout.

As to `O=C1Nc2ccc(Cl)cc2/C1=N/NC(=S)N1CCN(c2ccc(F)cc2)CC1`, the IC50 in the assay on HCT-116 worked out at 6.35 µM; in the assay with MCF7, 12.3 µM; in the assay on A549, 8.9 µM.

Consider `O=C1Nc2cc(Br)ccc2/C1=N/NC(=S)N1CCN(c2ccccc2)CC1`, for which the values for the 50% inhibitory concentration (IC50) in the assay with HCT-116, in the assay with MCF7 and in the assay with A549 were 14.5 µM, 19.7 µM and 15.8 µM, respectively.

Regarding `O=C1Nc2ccc(Cl)cc2/C1=N/NC(=S)Nc1ccccc1`, the IC50 with HCT-116 is 30.8 µM; in the assay with MCF7 it was 35 µM; in the assay with A549, 33.1 µM.

As for `COc1ccc2c(c1)/C(=N/NC(=S)N1CCN(c3ccccc3)CC1)C(=O)N2`, the values for the half-maximal inhibitory concentration (IC50) in the assay with HCT-116, in the assay on MCF7 and with A549 were 9.53 µM, 14.4 µM and 7.52 µM, respectively.

Take `O=C1Nc2ccc(F)cc2/C1=N/NC(=S)N1CCN(c2ccccc2)CC1`: the half-maximal inhibitory concentration (IC50) is 12.3 µM in the assay on HCT-116, 24.3 µM in the assay with MCF7 and 20.7 µM in the assay with A549.

In the case of `O=C1Nc2c(Br)cc(Br)cc2/C1=N/NC(=S)N1CCN(c2ccccc2)CC1`, the half-maximal inhibitory concentration (IC50) stood at 6.32 µM in the assay on HCT-116, 11.6 µM in the assay with MCF7 and 6.11 µM in the assay on A549.

For the compound `O=C1Nc2cccc(Br)c2/C1=N/NC(=S)N1CCN(c2ccccc2)CC1`, the half-maximal inhibitory concentration (IC50) with HCT-116 came out at 33.6 µM; with MCF7, 40.7 µM; in the assay on A549, 54 µM.

`O=C1Nc2ccc(Cl)cc2/C1=N/NC(=S)N1CCN(c2ccccc2F)CC1`: the IC50 in the assay on HCT-116 worked out at 8.29 µM; in the assay on MCF7, 15.2 µM; in the assay with A549, 10.5 µM.

As for `Cc1ccccc1N1CCN(C(=S)N/N=C2\C(=O)Nc3ccc(Cl)cc32)CC1`, the IC50 stood at 4.91 µM in the assay with HCT-116, 10.9 µM in the assay on MCF7 and 6.52 µM in the assay with A549.

On to `O=C1Nc2ccc(Cl)cc2/C1=N/NC(=S)N1CCN(c2ccccc2Cl)CC1`, for which the 50% inhibitory concentration (IC50) in the assay with HCT-116 came to 4.91 µM; with MCF7, 11.7 µM; in the assay on A549, 7.92 µM.

For `O=C1Nc2ccc([N+](=O)[O-])cc2/C1=N/NC(=S)N1CCN(c2ccccc2)CC1`, the IC50 was determined as 15.1 µM in the assay with HCT-116, 23.3 µM in the assay on MCF7 and 17.9 µM in the assay on A549.

In the case of `O=C1Nc2ccc(Cl)cc2/C1=N/NC(=S)N1CCN(c2ccc(F)cc2F)CC1`, the half-inhibitory concentration (IC50) with HCT-116 is 5.89 µM; with MCF7, 20.1 µM; with A549 it was 11.4 µM.

`Cc1ccc(N2CCN(C(=S)N/N=C3\C(=O)Nc4ccc(Cl)cc43)CC2)c(C)c1`: the figures for the 50% inhibitory concentration (IC50) in the assay with HCT-116, with MCF7 and with A549 were 7.18 µM, 10.8 µM and 3.59 µM, respectively.

As to `Cc1ccc2c(c1)/C(=N/NC(=S)N1CCN(c3ccccc3)CC1)C(=O)N2`, the IC50 in the assay with HCT-116 came to 9.48 µM; in the assay with MCF7 it was 14.9 µM; in the assay on A549, 9.88 µM.

Regarding `O=C1Nc2ccc(Cl)cc2/C1=N/NC(=S)N1CCN(c2ccccc2)CC1`, the figures for the half-maximal inhibitory concentration (IC50) in the assay on HCT-116, in the assay on MCF7 and with A549 were 3.49 µM, 10.4 µM and 7.34 µM, respectively.

`Cc1ccc(N2CCN(C(=S)N/N=C3\C(=O)Nc4ccc(Cl)cc43)CC2)cc1`: the values for the half-inhibitory concentration (IC50) in the assay with HCT-116, in the assay on MCF7 and with A549 were 6.39 µM, 17.1 µM and 10.1 µM, respectively.

Take `CCN(CC)CCNC(=O)c1c(C)[nH]c(/C=C2\C(=O)Nc3ccc(F)cc32)c1C` [SUNITINIB]: the IC50 in the assay with HCT-116 turned out to be 4.71 µM; with MCF7, 6.29 µM; in the assay with A549, 2.44 µM.

`O=C1Nc2cccc(Cl)c2/C1=N/NC(=S)N1CCN(c2ccccc2)CC1`: the IC50 in the assay on HCT-116 was determined as 42.1 µM; with MCF7, 52.1 µM; with A549, 55.9 µM.

`O=C1Nc2ccc(Cl)cc2/C1=N/NC(=S)N1CCN(c2ccc([N+](=O)[O-])cc2)CC1`: the half-maximal inhibitory concentration (IC50) with HCT-116 was 12 µM; in the assay on MCF7, 20.9 µM; in the assay on A549, 11.8 µM.

As for `O=C1Nc2ccccc2/C1=N/NC(=S)N1CCN(c2ccccc2)CC1`, the half-inhibitory concentration (IC50) stood at 11.1 µM in the assay with HCT-116, 24.9 µM with MCF7 and 18.6 µM in the assay on A549.

For `O=C1Nc2ccc(Cl)cc2/C1=N/NC(=S)N1CCN(c2ccc(Cl)c(Cl)c2)CC1`, the IC50 in the assay on HCT-116 stood at 5.82 µM; in the assay on MCF7 it was 10.8 µM; with A549, 7.95 µM.

In the case of `Cc1ccc(NC(=S)N/N=C2\C(=O)Nc3ccc(Cl)cc32)c(C)c1`, the IC50 with HCT-116, in the assay on MCF7 and in the assay with A549 was more than 100 µM in each case.

Values taken from ChEMBL document CHEMBL2380276, “Synthesis and antiproliferative evaluation of piperazine-1-carbothiohydrazide derivatives of indolin-2-one” (Bioorg Med Chem Lett, 2013).
